Results as given in ChEMBL document CHEMBL4138126, “Synthesis, antiproliferative, anti-tubulin activity, and docking study of new 1,2,4-triazoles as potential combretastatin analogues” (Eur J Med Chem, 2017).

How the values were obtained:
Format in all cases: functional
HCT-116 = test: Growth inhibition of human HCT116 cells assessed as cell growth at 10 uM after 48 hrs by sulforhodamine B assay; conditions: HCT-116, 48 h, read-out: Activity
Summary of the method: (§1)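 NCI 60-cell-line panel screen (nine cancer types). Compounds added at single concentration 10^-5 M, cultures incubated 48 h; growth inhibition percentages reported.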

BT-549 = test: Growth inhibition of human BT549 cells assessed as cell growth at 10 uM after 48 hrs by sulforhodamine B assay; conditions: BT-549, 48 h, read-out: Activity; summary of the method: as §1
HL-60(TB) = test: Growth inhibition of human HL-60(TB) cells assessed as cell growth at 10 uM after 48 hrs by sulforhodamine B assay; conditions: HL-60, 48 h, read-out: Activity
Summary of the method: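 Screened by the NCI in its 60-cell-line panel covering nine cancer types, including leukemia. Compounds were added at a single concentration, and the cultures were incubated for 48 h. Results are reported as percent growth inhibition.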

MDA-MB-231 = test: Growth inhibition of human MDA-MB-231 cells assessed as cell growth at 10 uM after 48 hrs by sulforhodamine B assay; conditions: MDA-MB-231, 48 h, read-out: Activity; summary of the method: as §1
OVCAR-4 = test: Growth inhibition of human OVCAR4 cells assessed as cell growth at 10 uM after 48 hrs by sulforhodamine B assay; conditions: OVCAR-4, 48 h, read-out: Activity; summary of the method: as §1
TK-10 = test: Growth inhibition of human TK10 cells assessed as cell growth at 10 uM after 48 hrs by sulforhodamine B assay; conditions: TK-10, 48 h, read-out: Activity
Summary of the method: (§2)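 NCI 60-cell-line panel from nine tumour types (leukaemia, lung, colon, CNS, melanoma, ovarian, renal, prostate, breast). Each compound was added at one single concentration, and cultures were incubated for 48 h. Results are reported as percent growth inhibition.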

SK-MEL-2 = test: Growth inhibition of human SK-MEL-2 cells assessed as cell growth at 10 uM after 48 hrs by sulforhodamine B assay; conditions: SK-MEL-2, 48 h, read-out: Activity; summary of the method: as §1
HCT-15 = test: Growth inhibition of human HCT15 cells assessed as cell growth at 10 uM after 48 hrs by sulforhodamine B assay; conditions: HCT-15, 48 h, read-out: Activity; summary of the method: as §1
HT-29 = test: Growth inhibition of human HT-29 cells assessed as cell growth at 10 uM after 48 hrs by sulforhodamine B assay; conditions: HT-29, 48 h, read-out: Activity; summary of the method: as §1
RPMI-8226 = test: Growth inhibition of human RPMI8226 cells assessed as cell growth at 10 uM after 48 hrs by sulforhodamine B assay; conditions: RPMI-8226, 48 h, read-out: Activity; summary of the method: as §1
A498 = test: Growth inhibition of human A498 cells assessed as cell growth at 10 uM after 48 hrs by sulforhodamine B assay; conditions: A498, 48 h, read-out: Activity; summary of the method: as §1
UO-31 = test: Growth inhibition of human UO31 cells assessed as cell growth at 10 uM after 48 hrs by sulforhodamine B assay; conditions: UO-31, 48 h, read-out: Activity; summary of the method: as §2
KM12 = test: Growth inhibition of human KM12 cells assessed as cell growth at 10 uM after 48 hrs by sulforhodamine B assay; conditions: KM12, 48 h, read-out: Activity; summary of the method: as §1
SR = test: Growth inhibition of human SR cells assessed as cell growth at 10 uM after 48 hrs by sulforhodamine B assay; conditions: read-out: Activity; summary of the method: as §2
A549 = test: Growth inhibition of human A549/ATCC cells assessed as cell growth at 10 uM after 48 hrs by sulforhodamine B assay; conditions: A549, 48 h, read-out: Activity; summary of the method: as §1
SF-539 = test: Growth inhibition of human SF539 cells assessed as cell growth at 10 uM after 48 hrs by sulforhodamine B assay; conditions: SF-539, 48 h, read-out: Activity; summary of the method: as §1
SW-620 = test: Growth inhibition of human SW620 cells assessed as cell growth at 10 uM after 48 hrs by sulforhodamine B assay; conditions: SW-620, 48 h, read-out: Activity; summary of the method: as §2
786-0 = test: Growth inhibition of human 786-0 cells assessed as cell growth at 10 uM after 48 hrs by sulforhodamine B assay; conditions: 786-0, 48 h, read-out: Activity; summary of the method: as §1
PC-3 = test: Growth inhibition of human PC3 cells assessed as cell growth at 10 uM after 48 hrs by sulforhodamine B assay; conditions: PC-3, 48 h, read-out: Activity; summary of the method: as §1
LOX IMVI = test: Growth inhibition of human LOXIMVI cells assessed as cell growth at 10 uM after 48 hrs by sulforhodamine B assay; conditions: read-out: Activity; summary of the method: as §1
ACHN = test: Growth inhibition of human ACHN cells assessed as cell growth at 10 uM after 48 hrs by sulforhodamine B assay; conditions: read-out: Activity; summary of the method: as §1
U-251 = test: Growth inhibition of human U251 cells assessed as cell growth at 10 uM after 48 hrs by sulforhodamine B assay; conditions: U-251, 48 h, read-out: Activity; summary of the method: as §2
CCRF-CEM = test: Growth inhibition of human CCRF-CEM cells assessed as cell growth at 10 uM after 48 hrs by sulforhodamine B assay; conditions: read-out: Activity; summary of the method: as §1
MCF7 = test: Growth inhibition of human MCF7 cells assessed as cell growth at 10 uM after 48 hrs by sulforhodamine B assay; conditions: MCF7, 48 h, read-out: Activity; summary of the method: as §1
HOP-62 = test: Growth inhibition of human HOP62 cells assessed as cell growth at 10 uM after 48 hrs by sulforhodamine B assay; conditions: HOP-62, 48 h, read-out: Activity; summary of the method: as §1
Malme-3M = test: Growth inhibition of human MALME-3M cells assessed as cell growth at 10 uM after 48 hrs by sulforhodamine B assay; conditions: read-out: Activity; summary of the method: as §1
NCI-H522 = test: Growth inhibition of human NCI-H522 cells assessed as cell growth at 10 uM after 48 hrs by sulforhodamine B assay; conditions: NCI-H522, 48 h, read-out: Activity; summary of the method: as §1
NCI-H322M = test: Growth inhibition of human NCI-H322M cells assessed as cell growth at 10 uM after 48 hrs by sulforhodamine B assay; conditions: read-out: Activity; summary of the method: as §1
MOLT-4 = test: Growth inhibition of human MOLT4 cells assessed as cell growth at 10 uM after 48 hrs by sulforhodamine B assay; conditions: MOLT-4, 48 h, read-out: Activity; summary of the method: as §1
SF-268 = test: Growth inhibition of human SF268 cells assessed as cell growth at 10 uM after 48 hrs by sulforhodamine B assay; conditions: SF-268, 48 h, read-out: Activity; summary of the method: as §1
SNB-75 = test: Growth inhibition of human SNB75 cells assessed as cell growth at 10 uM after 48 hrs by sulforhodamine B assay; conditions: SNB-75, 48 h, read-out: Activity; summary of the method: as §2
HOP-92 = test: Growth inhibition of human HOP92 cells assessed as cell growth at 10 uM after 48 hrs by sulforhodamine B assay; conditions: HOP-92, 48 h, read-out: Activity; summary of the method: as §1
DU-145 = test: Growth inhibition of human DU145 cells assessed as cell growth at 10 uM after 48 hrs by sulforhodamine B assay; conditions: DU-145, 48 h, read-out: Activity; summary of the method: as §1

COc1cccc(-n2nc(C(=O)Nc3ccccc3)nc2-c2cc(OC)c(OC)c(OC)c2)c1
growth at 10 µM (HCT-116): 91.3%
growth at 10 µM (BT-549): 87.4%
growth at 10 µM (HL-60(TB)): 121%
growth at 10 µM (MDA-MB-231): 104%
growth at 10 µM (OVCAR-4): 81.8%
growth at 10 µM (TK-10): 53.2%
growth at 10 µM (SK-MEL-2): 98%
growth at 10 µM (HCT-15): 88%
growth at 10 µM (HT-29): 79.9%
growth at 10 µM (RPMI-8226): 108%
growth at 10 µM (A498): 100%
growth at 10 µM (UO-31): 61.6%
growth at 10 µM (KM12): 96.6%
growth at 10 µM (SR): 93.9%
growth at 10 µM (A549): 92.4%
growth at 10 µM (SF-539): 93.6%
growth at 10 µM (SW-620): 100%
growth at 10 µM (786-0): 79.4%
growth at 10 µM (PC-3): 90%
growth at 10 µM (LOX IMVI): 102%
growth at 10 µM (ACHN): 93.8%
growth at 10 µM (U-251): 93.6%
growth at 10 µM (CCRF-CEM): 105%
growth at 10 µM (MCF7): 91.6%
growth at 10 µM (HOP-62): 83.8%
growth at 10 µM (Malme-3M): 95.9%
growth at 10 µM (NCI-H522): 65.5%
growth at 10 µM (NCI-H322M): 81.1%
growth at 10 µM (MOLT-4): 105%
growth at 10 µM (SF-268): 88.6%
growth at 10 µM (SNB-75): 55.5%
growth at 10 µM (HOP-92): 97.9%
growth at 10 µM (DU-145): 104%

CCOc1ccc(-n2nc(C(=O)Nc3ccccc3OC)nc2-c2cc(OC)c(OC)c(OC)c2)cc1
growth at 10 µM (HCT-116): 72.7%
growth at 10 µM (BT-549): 77.6%
growth at 10 µM (HL-60(TB)): 73.2%
growth at 10 µM (MDA-MB-231): 44.5%
growth at 10 µM (OVCAR-4): 72.9%
growth at 10 µM (TK-10): 89.2%
growth at 10 µM (SK-MEL-2): 81.9%
growth at 10 µM (HCT-15): 80.8%
growth at 10 µM (HT-29): 74%
growth at 10 µM (RPMI-8226): 68.2%
growth at 10 µM (A498): 83.8%
growth at 10 µM (UO-31): 59.6%
growth at 10 µM (KM12): 96.2%
growth at 10 µM (SR): 65.7%
growth at 10 µM (A549): 77.3%
growth at 10 µM (SF-539): 85.7%
growth at 10 µM (SW-620): 100%
growth at 10 µM (786-0): 79.1%
growth at 10 µM (PC-3): 65.5%
growth at 10 µM (LOX IMVI): 92.2%
growth at 10 µM (ACHN): 79.3%
growth at 10 µM (U-251): 94%
growth at 10 µM (CCRF-CEM): 94%
growth at 10 µM (MCF7): 77.4%
growth at 10 µM (HOP-62): 86.5%
growth at 10 µM (Malme-3M): 99.8%
growth at 10 µM (NCI-H522): 69.2%
growth at 10 µM (NCI-H322M): 77.4%
growth at 10 µM (MOLT-4): 76.5%
growth at 10 µM (SF-268): 89.2%
growth at 10 µM (SNB-75): 66.6%
growth at 10 µM (HOP-92): 86.8%
growth at 10 µM (DU-145): 95.6%
